Measurements taken from ChEMBL document CHEMBL1255425, “Mutant APH(2'')-IIa enzymes with increased activity against amikacin and isepamicin” (2010).
Converted amounts (≈) assume the structure as drawn.

Assays:
Escherichia coli [1] = experiment: Antibacterial activity against Escherichia coli JM83 harboring pHF022 containing aminoglycoside 2''-2a phosphotransferase R92H/D268N mutant by broth microdilution method; format: functional
How it was run: (§1)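 MICs by CLSI broth microdilution in Mueller-Hinton II broth; inoculum 5 × 10^5 CFU/ml; plates read after 20 h at 35°C. Host E. coli JM83 carrying pHF022 (empty or with cloned wild-type or mutant aph(2″)-IIa gene between NdeI and HindIII). Values are averages of at least three independent experiments.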

Escherichia coli [2] = experiment: Antibacterial activity against Escherichia coli JM83 producing aminoglycoside 2''-2a phosphotransferase by broth microdilution method; format: functional; how it was run: as §1
Escherichia coli [3] = experiment: Antibacterial activity against Escherichia coli JM83 harboring pHF022 containing aminoglycoside 2''-2a phosphotransferase N196D/D268N mutant by broth microdilution method; format: functional; how it was run: as §1
Escherichia coli [4] = experiment: Antibacterial activity against Escherichia coli JM83 harboring pHF022 containing aminoglycoside 2''-2a N196D mutant by broth microdilution method; format: functional; how it was run: as §1
Escherichia coli [5] = experiment: Antibacterial activity against Escherichia coli JM83 harboring empty pHF022 vector by broth microdilution method; format: functional; how it was run: as §1
Escherichia coli [6] = experiment: Antibacterial activity against Escherichia coli JM83 harboring pHF022 containing aminoglycoside 2''-2a D268N mutant by broth microdilution method; format: functional; how it was run: as §1
Escherichia coli [7] = experiment: Antibacterial activity against Escherichia coli JM83 harboring pHF022 containing aminoglycoside 2''-2a phosphotransferase R92H mutant by broth microdilution method; format: functional; how it was run: as §1
[8] = Ratio of Kcat to Km for Aminoglycoside […] 2a R92H/D268N mutant using ATP/GTP as second substrate by spectrophotometric assay
How it was run: (§2)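 Enzymes were expressed in E. coli BL21(DE3) and affinity-purified: gentamicin column for wild type and N196D/D268N, kanamycin column for R92H/D268N. Activity was read by continuous PK/LDH-coupled NADH assay in 100 mM HEPES pH 7.5, 10 mM MgCl2, 20 mM KCl, 2 mM PEP, 140 μM NADH, with 5 to 10 nM enzyme. ATP/GTP was varied with kanamycin A fixed at 10 μM. Values came from nonlinear Michaelis-Menten fits.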

[9] = Ratio of Kcat to Km for Aminoglycoside […] 2a using ATP/GTP as second substrate by spectrophotometric assay; how it was run: as §2
[10] = Ratio of Kcat to Km for Aminoglycoside […] 2a N196D/D268N mutant using ATP/GTP as second substrate by spectrophotometric assay; how it was run: as §2
[11] = Activity of Aminoglycoside […] 2a R92H/D268N mutant using ATP/GTP as second substrate by spectrophotometric assay; how it was run: as §2
[12] = Activity of Aminoglycoside […] 2a using ATP/GTP as second substrate by spectrophotometric assay; how it was run: as §2
[13] = Activity of Aminoglycoside […] 2a N196D/D268N mutant using ATP/GTP as second substrate by spectrophotometric assay; how it was run: as §2

| Compound | MIC (Escherichia coli [1]) | MIC (Escherichia coli [2]) | MIC (Escherichia coli [3]) | MIC (Escherichia coli [4]) | MIC (Escherichia coli [5]) | MIC (Escherichia coli [6]) | MIC (Escherichia coli [7]) | kcat/Km [8] | kcat/Km [9] | kcat/Km [10] | Km [11] | kcat [11] | Km [12] | kcat [12] | Km [13] | kcat [13] |
| --- | --- | --- | --- | --- | --- | --- | --- | --- | --- | --- | --- | --- | --- | --- | --- | --- |
| NC[C@H]1O[C@H](O[C@H]2[C@H](O)[C@@H](O[C@H]3O[C@H](CO)[C@@H](O)[C@H](N)[C@H]3O)[C@H](N)C[C@@H]2N)[C@H](N)[C@@H](O)[C@@H]1O [BEKANAMYCIN] | 64 µg/mL (≈ 132 µM) | 64 µg/mL (≈ 132 µM) | 64 µg/mL (≈ 132 µM) | 64 µg/mL (≈ 132 µM) | 1 µg/mL (≈ 2.07 µM) | 64 µg/mL (≈ 132 µM) | 64 µg/mL (≈ 132 µM) | – | – | – | – | – | – | – | – | – |
| CN[C@@H]1[C@@H](O)[C@@H](O[C@@H]2[C@@H](O)[C@H](O[C@H]3O[C@H](C(C)O)[C@@H](O)[C@H](O)[C@H]3N)[C@@H](N)C[C@H]2N)OC[C@]1(C)O (single isomer, unassigned) [GENETICIN] | 512 µg/mL (≈ 1030 µM) | 512 µg/mL (≈ 1030 µM) | 512 µg/mL (≈ 1030 µM) | 512 µg/mL (≈ 1030 µM) | 2 µg/mL (≈ 4.03 µM) | 512 µg/mL (≈ 1030 µM) | 512 µg/mL (≈ 1030 µM) | – | – | – | – | – | – | – | – | – |
| GENTAMICIN | 16 µg/mL | 16 µg/mL | 16 µg/mL | 16 µg/mL | 0.25 µg/mL | 16 µg/mL | 16 µg/mL | – | – | – | – | – | – | – | – | – |
| CCN[C@@H]1C[C@H](N)[C@@H](O[C@H]2OC(CN)=CC[C@H]2N)[C@H](O)[C@H]1O[C@H]1OC[C@](C)(O)[C@H](NC)[C@H]1O [NETILMICIN] | 8 µg/mL (≈ 16.8 µM) | 8 µg/mL (≈ 16.8 µM) | 8 µg/mL (≈ 16.8 µM) | 8 µg/mL (≈ 16.8 µM) | 0.25 µg/mL (≈ 0.526 µM) | 4 µg/mL (≈ 8.41 µM) | 16 µg/mL (≈ 33.6 µM) | – | – | – | – | – | – | – | – | – |
| CN[C@@H]1[C@@H](O)[C@@H](O[C@@H]2[C@@H](O)[C@H](O[C@H]3OC(CN)=CC[C@H]3N)[C@@H](N)C[C@H]2N)OC[C@]1(C)O [SISOMICIN] | 8 µg/mL (≈ 17.9 µM) | 8 µg/mL (≈ 17.9 µM) | 4 µg/mL (≈ 8.94 µM) | 8 µg/mL (≈ 17.9 µM) | 0.25 µg/mL (≈ 0.559 µM) | 4 µg/mL (≈ 8.94 µM) | 8 µg/mL (≈ 17.9 µM) | – | – | – | – | – | – | – | – | – |
| NC[C@@H]1O[C@@H](O[C@H]2[C@H](O)[C@@H](O[C@H]3O[C@H](CO)[C@@H](O)[C@H](N)[C@H]3O)[C@H](N)C[C@@H]2N)[C@@H](O)[C@H](O)[C@H]1O [KANAMYCIN A] | 256 µg/mL (≈ 528 µM) | 256 µg/mL (≈ 528 µM) | 256 µg/mL (≈ 528 µM) | 256 µg/mL (≈ 528 µM) | 2 µg/mL (≈ 4.13 µM) | 256 µg/mL (≈ 528 µM) | 256 µg/mL (≈ 528 µM) | > 2 ×10⁷ /M/s | 2.2 ×10⁷ /M/s | > 1.4 ×10⁷ /M/s | < 1 µM | 20.5 s⁻¹ | 2.1 µM | 45.1 s⁻¹ | < 1 µM | 13.8 s⁻¹ |
| NCC[C@H](O)C(=O)N[C@@H]1C[C@H](N)[C@@H](O[C@H]2O[C@H](CN)[C@@H](O)[C@H](O)[C@H]2O)[C@H](O)[C@H]1O[C@H]1O[C@H](CO)[C@@H](O)[C@H](N)[C@H]1O [AMIKACIN] | 16 µg/mL (≈ 27.3 µM) | 2 µg/mL (≈ 3.42 µM) | 16 µg/mL (≈ 27.3 µM) | 2 µg/mL (≈ 3.42 µM) | 2 µg/mL (≈ 3.42 µM) | 2 µg/mL (≈ 3.42 µM) | 2 µg/mL (≈ 3.42 µM) | 9.4 ×10⁵ /M/s | 1.3 ×10⁵ /M/s | 1 ×10⁶ /M/s | 23.7 µM | 22.3 s⁻¹ | 62.9 µM | 8.3 s⁻¹ | 13.5 µM | 13.8 s⁻¹ |
| Nc1nc(=O)c2ncn([C@@H]3O[C@H](COP(=O)(O)OP(=O)(O)OP(=O)(O)O)[C@@H](O)C3O)c2[nH]1 (single isomer, unassigned) | – | – | – | – | – | – | – | 3.2 ×10⁵ /M/s | 1.3 ×10⁵ /M/s | 6.5 ×10⁵ /M/s | 28.2 µM | 8.9 s⁻¹ | 70 µM | 9.4 s⁻¹ | 16.2 µM | 10.6 s⁻¹ |
| NC[C@@H]1CC[C@@H](N)[C@@H](O[C@H]2[C@H](O)[C@@H](O[C@H]3O[C@H](CO)[C@@H](O)[C@H](N)[C@H]3O)[C@H](N)C[C@@H]2N)O1 [DIBEKACIN] | 64 µg/mL (≈ 142 µM) | 64 µg/mL (≈ 142 µM) | 64 µg/mL (≈ 142 µM) | 64 µg/mL (≈ 142 µM) | 0.5 µg/mL (≈ 1.11 µM) | 32 µg/mL (≈ 70.9 µM) | 64 µg/mL (≈ 142 µM) | 2.3 ×10⁷ /M/s | 1.4 ×10⁷ /M/s | > 1.7 ×10⁷ /M/s | 1.2 µM | 27.5 s⁻¹ | 1.2 µM | 17.1 s⁻¹ | < 1 µM | 16.9 s⁻¹ |
| Nc1ncnc2c1ncn2[C@@H]1O[C@H](COP(=O)(O)OP(=O)(O)OP(=O)(O)O)[C@@H](O)[C@H]1O | – | – | – | – | – | – | – | 7.2 ×10⁵ /M/s | 2.7 ×10⁶ /M/s | 2.2 ×10⁶ /M/s | 29.5 µM | 21.4 s⁻¹ | 16.3 µM | 43.3 s⁻¹ | 5.6 µM | 12.1 s⁻¹ |
| CN[C@@H]1[C@@H](O)[C@@H](O[C@@H]2[C@@H](O)[C@H](O[C@H]3O[C@H](CN)[C@@H](O)[C@H](O)[C@H]3O)[C@@H](N)C[C@H]2NC(=O)[C@@H](O)CN)OC[C@]1(C)O [ISEPAMICIN] | 16 µg/mL (≈ 28.1 µM) | 2 µg/mL (≈ 3.51 µM) | 16 µg/mL (≈ 28.1 µM) | 2 µg/mL (≈ 3.51 µM) | 2 µg/mL (≈ 3.51 µM) | 2 µg/mL (≈ 3.51 µM) | 4 µg/mL (≈ 7.02 µM) | 2.3 ×10⁶ /M/s | 4.4 ×10⁵ /M/s | 2 ×10⁶ /M/s | 1.2 µM | 2.8 s⁻¹ | 13.5 µM | 5.7 s⁻¹ | 2 µM | 4.1 s⁻¹ |
| NC[C@H]1O[C@H](O[C@H]2[C@H](O)[C@@H](O[C@H]3O[C@H](CO)[C@@H](O)[C@H](N)[C@H]3O)[C@H](N)C[C@@H]2N)[C@H](N)C[C@@H]1O [TOBRAMYCIN] | 64 µg/mL (≈ 137 µM) | 64 µg/mL (≈ 137 µM) | 64 µg/mL (≈ 137 µM) | 64 µg/mL (≈ 137 µM) | 1 µg/mL (≈ 2.14 µM) | 32 µg/mL (≈ 68.4 µM) | 64 µg/mL (≈ 137 µM) | > 2.7 ×10⁷ /M/s | 1.7 ×10⁷ /M/s | > 1.7 ×10⁷ /M/s | < 1 µM | 26.7 s⁻¹ | 1.5 µM | 26.1 s⁻¹ | < 1 µM | 16.6 s⁻¹ |
